≈ marks a conversion by molar mass, not a printed value.
Experiments:
Format in all cases: functional
Klebsiella pneumoniae [1] = assay: Antimicrobial activity against Klebsiella pneumoniae expressing beta-lactamase SHV by Etest based on multiple determinants
Method in brief: (§1)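 Clinical isolates from tigecycline phase 3 trials were received as frozen primary cultures. Repeat isolates from one patient were riboprinted, and only the first of identical strains was kept. β-lactamase genes were assigned by PCR against control strains, plus isoelectric focusing. ESBL confirmation used Etest ESBL strips carrying ceftazidime or cefotaxime with clavulanic acid, read per the manufacturer's instructions.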

Escherichia coli [2] = assay: Antimicrobial activity against Escherichia coli expressing beta-lactamase CTX and SHV by Etest
Method in brief: (§2)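 Clinical isolates from tigecycline phase 3 trials were received as frozen primary cultures. Serial isolates from one patient were riboprinted, and only the first of identical strains was kept. β-Lactamase genes were assigned by PCR. ESBL confirmation used Etest ESBL strips carrying ceftazidime or cefotaxime, alone and combined with clavulanic acid, following the strip maker's instructions.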

Klebsiella pneumoniae [3] = assay: Antimicrobial activity against Klebsiella pneumoniae expressing beta-lactamase CTX by Etest based on single determinant; method in brief: as §1
Escherichia coli [4] = assay: Antimicrobial activity against Escherichia coli expressing beta-lactamase AmpC by Etest; method in brief: as §2
Klebsiella pneumoniae [5] = assay: Antimicrobial activity against Klebsiella pneumoniae expressing extended-spectrum beta-lactamase and beta-lactamase AmpC by Etest; method in brief: as §2
Escherichia coli [6] = assay: Antimicrobial activity against Escherichia coli expressing beta-lactamase CTX by Etest based on multiple determinants; method in brief: as §2
Escherichia coli [7] = assay: Antimicrobial activity against Escherichia coli expressing beta-lactamase CTX by Etest based on single determinant; method in brief: as §2
Proteus mirabilis [8] = assay: Antimicrobial activity against Proteus mirabilis expressing beta-lactamase AmpC by Etest; method in brief: as §1
Escherichia coli [9] = assay: Antimicrobial activity against Escherichia coli expressing beta-lactamase SHV by Etest; method in brief: as §2
Escherichia coli [10] = assay: Antimicrobial activity against Escherichia coli expressing beta-lactamase AmpC and extended-spectrum beta-lactamase by Etest; method in brief: as §2
Klebsiella pneumoniae [11] = assay: Antimicrobial activity against Klebsiella pneumoniae expressing beta-lactamase CTX by Etest based on multiple determinants; method in brief: as §1
Proteus mirabilis [12] = assay: Antimicrobial activity against Proteus mirabilis extended-spectrum beta-lactamase producing isolate by Etest; method in brief: as §1
Klebsiella pneumoniae [13] = assay: Antimicrobial activity against Klebsiella pneumoniae extended-spectrum beta-lactamase producing isolate by Etest; method in brief: as §1
Proteus mirabilis [14] = assay: Antimicrobial activity against Proteus mirabilis expressing extended-spectrum beta-lactamase by Etest based on multiple determinants; method in brief: as §1
Klebsiella pneumoniae [15] = assay: Antimicrobial activity against Klebsiella pneumoniae expressing beta-lactamase SHV by Etest based on single determinant; method in brief: as §1
Proteus mirabilis [16] = assay: Antimicrobial activity against Proteus mirabilis expressing extended-spectrum beta-lactamase by Etest based on single determinant; method in brief: as §1
Escherichia coli [17] = assay: Antimicrobial activity against Escherichia coli extended-spectrum beta-lactamase producing isolate by Etest; method in brief: as §2
Klebsiella pneumoniae [18] = assay: Antimicrobial activity against Klebsiella pneumoniae expressing beta-lactamase SHV and CTX by Etest; method in brief: as §1
Klebsiella pneumoniae [19] = assay: Antimicrobial activity against Klebsiella pneumoniae expressing beta-lactamase DHA by Etest; method in brief: as §2

| SMILES | MIC (Klebsiella pneumoniae [1]) | MIC50 (Escherichia coli [2]) | MIC90 (Escherichia coli [2]) | MIC50 (Klebsiella pneumoniae [3]) | MIC90 (Klebsiella pneumoniae [3]) | MIC (Escherichia coli [4]) | MIC (Klebsiella pneumoniae [5]) | MIC50 (Escherichia coli [6]) | MIC90 (Escherichia coli [6]) | MIC50 (Escherichia coli [7]) | MIC90 (Escherichia coli [7]) | MIC (Proteus mirabilis [8]) | MIC (Escherichia coli [9]) | MIC50 (Escherichia coli [10]) | MIC90 (Escherichia coli [10]) | MIC50 (Klebsiella pneumoniae [11]) | MIC90 (Klebsiella pneumoniae [11]) | MIC50 (Proteus mirabilis [12]) | MIC90 (Proteus mirabilis [12]) | MIC50 (Klebsiella pneumoniae [13]) | also measured |
| --- | --- | --- | --- | --- | --- | --- | --- | --- | --- | --- | --- | --- | --- | --- | --- | --- | --- | --- | --- | --- | --- |
| CO/N=C(\C(=O)N[C@@H]1C(=O)N2C(C(=O)[O-])=C(C[N+]3(C)CCCC3)CS[C@H]12)c1csc(N)n1 [CEFEPIME] | 2 µg/mL (≈ 4.16 µM) | 16 µg/mL (≈ 33.3 µM) | > 16 µg/mL | 16 µg/mL (≈ 33.3 µM) | > 16 µg/mL | 2 µg/mL (≈ 4.16 µM) | 2 µg/mL (≈ 4.16 µM) | 16 µg/mL (≈ 33.3 µM) | > 16 µg/mL | 16 µg/mL (≈ 33.3 µM) | > 16 µg/mL | 2 µg/mL (≈ 4.16 µM) | 2 µg/mL (≈ 4.16 µM) | 16 µg/mL (≈ 33.3 µM) | > 16 µg/mL | 16 µg/mL (≈ 33.3 µM) | > 16 µg/mL | 2 µg/mL (≈ 4.16 µM) | > 16 µg/mL | 8 µg/mL (≈ 16.6 µM) | MIC90 (Klebsiella pneumoniae [13]): > 16 µg/mL; MIC (Proteus mirabilis [14]): 1 µg/mL (≈ 2.08 µM); MIC50 (Klebsiella pneumoniae [15]): ≤ 2 µg/mL; MIC90 (Klebsiella pneumoniae [15]): > 16 µg/mL; MIC (Proteus mirabilis [16]): 1 µg/mL (≈ 2.08 µM) |
| CO/N=C(\C(=O)N[C@@H]1C(=O)N2C(C(=O)O)=C(COC(C)=O)CS[C@H]12)c1csc(N)n1 [CEFOTAXIME] | 2 µg/mL (≈ 4.39 µM) | > 32 µg/mL | > 32 µg/mL | > 32 µg/mL | > 32 µg/mL | 4 µg/mL (≈ 8.78 µM) | 1 µg/mL (≈ 2.2 µM) | > 32 µg/mL | > 32 µg/mL | > 32 µg/mL | > 32 µg/mL | 16 µg/mL (≈ 35.1 µM) | 4 µg/mL (≈ 8.78 µM) | > 32 µg/mL | > 32 µg/mL | > 32 µg/mL | > 32 µg/mL | 32 µg/mL (≈ 70.3 µM) | > 32 µg/mL | > 32 µg/mL | MIC50 (Escherichia coli [17]): > 32 µg/mL; MIC90 (Escherichia coli [17]): > 32 µg/mL; MIC50 (Klebsiella pneumoniae [18]): > 32 µg/mL; MIC90 (Klebsiella pneumoniae [18]): > 32 µg/mL; MIC (Klebsiella pneumoniae [19]): 2 µg/mL (≈ 4.39 µM); MIC90 (Klebsiella pneumoniae [13]): > 32 µg/mL; MIC (Proteus mirabilis [14]): 8 µg/mL (≈ 17.6 µM); MIC50 (Klebsiella pneumoniae [15]): 16 µg/mL (≈ 35.1 µM); MIC90 (Klebsiella pneumoniae [15]): > 32 µg/mL; MIC (Proteus mirabilis [16]): 0.25 µg/mL (≈ 0.549 µM) |
| CC(C)(O/N=C(\C(=O)N[C@@H]1C(=O)N2C(C(=O)[O-])=C(C[n+]3ccccc3)CS[C@H]12)c1csc(N)n1)C(=O)O [CEFTAZIDIME] | 16 µg/mL (≈ 29.3 µM) | 16 µg/mL (≈ 29.3 µM) | 64 µg/mL (≈ 117 µM) | 32 µg/mL (≈ 58.5 µM) | > 64 µg/mL | 4 µg/mL (≈ 7.32 µM) | 4 µg/mL (≈ 7.32 µM) | 32 µg/mL (≈ 58.5 µM) | 64 µg/mL (≈ 117 µM) | 16 µg/mL (≈ 29.3 µM) | 64 µg/mL (≈ 117 µM) | 64 µg/mL (≈ 117 µM) | 16 µg/mL (≈ 29.3 µM) | > 32 µg/mL | > 32 µg/mL | 32 µg/mL (≈ 58.5 µM) | > 64 µg/mL | 64 µg/mL (≈ 117 µM) | > 64 µg/mL | 32 µg/mL (≈ 58.5 µM) | MIC50 (Escherichia coli [17]): 32 µg/mL (≈ 58.5 µM); MIC90 (Escherichia coli [17]): > 64 µg/mL; MIC50 (Klebsiella pneumoniae [18]): 64 µg/mL (≈ 117 µM); MIC90 (Klebsiella pneumoniae [18]): > 64 µg/mL; MIC (Klebsiella pneumoniae [19]): 64 µg/mL (≈ 117 µM); MIC90 (Klebsiella pneumoniae [13]): > 64 µg/mL; MIC (Proteus mirabilis [14]): 2 µg/mL (≈ 3.66 µM); MIC50 (Klebsiella pneumoniae [15]): 8 µg/mL (≈ 14.6 µM); MIC90 (Klebsiella pneumoniae [15]): > 64 µg/mL; MIC (Proteus mirabilis [16]): 2 µg/mL (≈ 3.66 µM) |
| CO/N=C(\C(=O)N[C@@H]1C(=O)N2C(C(=O)O)=C(CSc3nc(=O)c(O)nn3C)CS[C@H]12)c1csc(N)n1 [CEFTRIAXONE] | 2 µg/mL (≈ 3.61 µM) | > 32 µg/mL | > 32 µg/mL | > 32 µg/mL | > 32 µg/mL | 4 µg/mL (≈ 7.21 µM) | 2 µg/mL (≈ 3.61 µM) | > 32 µg/mL | > 32 µg/mL | > 32 µg/mL | > 32 µg/mL | 8 µg/mL (≈ 14.4 µM) | 4 µg/mL (≈ 7.21 µM) | > 32 µg/mL | > 32 µg/mL | > 32 µg/mL | > 32 µg/mL | 8 µg/mL (≈ 14.4 µM) | 32 µg/mL (≈ 57.7 µM) | > 32 µg/mL | MIC50 (Escherichia coli [17]): > 32 µg/mL; MIC90 (Escherichia coli [17]): > 32 µg/mL; MIC50 (Klebsiella pneumoniae [18]): > 32 µg/mL; MIC90 (Klebsiella pneumoniae [18]): > 32 µg/mL; MIC (Klebsiella pneumoniae [19]): 1 µg/mL (≈ 1.8 µM); MIC90 (Klebsiella pneumoniae [13]): > 32 µg/mL; MIC (Proteus mirabilis [14]): 2 µg/mL (≈ 3.61 µM); MIC50 (Klebsiella pneumoniae [15]): 8 µg/mL (≈ 14.4 µM); MIC90 (Klebsiella pneumoniae [15]): > 32 µg/mL; MIC (Proteus mirabilis [16]): 1 µg/mL (≈ 1.8 µM) |

Reference: ChEMBL document CHEMBL1629612, “Characterization and sequence analysis of extended-spectrum-{beta}-lactamase-encoding genes from Escherichia coli, Klebsiella pneumoniae, and Proteus mirabilis isolates collected during tigecycline phase 3 clinical trials” (2009)
